High-throughput results deposited in PubChem BioAssay by The Scripps Research Institute Molecular Screening Center.
MOR-DOR inv ag – mu-delta opioid heterodimer inverse agonism. cell-based MOR-DOR heterodimer luminescence. inhibition, % at 9.3 µM. 340,000 tested, 0.21% active. AID 504357; in the data active means inhibition above about 22%, passing the limit was not always enough;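 further: 0% = cells with DMSO and 100% = wells without cells with DMSO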
MOR-DOR ag-1 – OPRM1-OPRD1 heterodimerization agonism. 340,000 tested, 0.3% active. AID 504326. cells, luminescence. activation, % at 9.3 µM;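 further: 0% = vehicle-treated cells and 100% = reference agonist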
HTR5A ag – HTR5A agonism, opioid heterodimer counter-screen. activation, % at 9.3 µM. P47898. HTR5A agonist assay, luminescence, cell-based. 340,000 tested, 0.61% active; in the data active means activation mostly above about 9.5%, no sharp cut-off; inactive means mostly below about 7.6%;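 further: 0% = cells with vehicle only and 100% = reference agonist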
Target sequence (P47898 whole entry, looked up): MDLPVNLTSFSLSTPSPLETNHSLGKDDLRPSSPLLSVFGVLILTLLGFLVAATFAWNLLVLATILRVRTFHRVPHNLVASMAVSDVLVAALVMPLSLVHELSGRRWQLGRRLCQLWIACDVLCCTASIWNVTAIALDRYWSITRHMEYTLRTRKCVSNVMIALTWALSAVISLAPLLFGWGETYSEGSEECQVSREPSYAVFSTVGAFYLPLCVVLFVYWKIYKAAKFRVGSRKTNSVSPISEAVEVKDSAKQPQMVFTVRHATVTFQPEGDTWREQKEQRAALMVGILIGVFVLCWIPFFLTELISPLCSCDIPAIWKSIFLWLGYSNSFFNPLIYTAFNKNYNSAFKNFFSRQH
HTR5A inv ag – HTR5A inverse agonism, opioid heterodimer counter-screen; HTR5A cell line, luminescence; AID 504634; P47898; 340,000 tested, 0.083% active; inhibition, % at 9.3 µM; in the data active means inhibition mostly above about 23%, no sharp cut-off; inactive means mostly below about 18%;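 further: 0% = cells with DMSO and 100% = no-cell wells with DMSO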
MC4R ag barr – human MC4R agonism via beta-arrestin. P32245. U2OS MC4R beta-arrestin complementation, luminescence; percent of melanotan II response, DMSO zero. activation, % at 8.9 µM. 360,000 tested, 0.98% active;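 active means activation above a per-plate cutoff, the mean activation of sample wells on that plate plus 3 SD, cut at about 8% in these data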
MC4R antagonist – human MC4R antagonism in cAMP assay; MC4R-expressing cells, MTII-stimulated cAMP, LANCE TR-FRET; inhibition, % at 6.5 µM; 360,000 tested, 0.48% active;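 active means inhibition above its plate's cutoff, the mean of tested wells on that plate plus 3 SD, cut at about 29% in these data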;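 further: 0% = Melanotan II alone and 100% = Melanotan II plus saturating MCL0020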
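material = U2OS cells stably expressing human melanocortin 4 receptor (MC4R) | also added = Melanotan II challenge | dosing = single nominal compound dose of 6.5 µM | detection = TR-FRET with Eu-cAMP and labeled anti-cAMP, 671 nm | replication = singlicate | timing = compound 30 min, challenge 1 h, detection 1 h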
MOR-DOR ag-2 – promotes OPRM1-OPRD1 heterodimerization in HTR5A counter-screen; shares compounds with HTR5A ag; U2OS counter-screen cells, complementation luminescence, 3 h; activation, % at 9.3 µM; 800 tested, 13% active; AID 504913
HTR5A ag conf – HTR5A (human) agonism, confirmation; shares compounds with HTR5A ag; HTR5A agonist cell assay, luminescence; activation, % at 9.3 µM; 800 tested, 17% active; in the data active means activation above about 17%;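 further: 0% = cells with vehicle only and 100% = full reference agonist response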
Numbers without * were called inactive; nt = no result given. In the library only some 2.4% were active in any assay of this set; here they are far more common. Unless noted, no stated cut-off is given here; in the data, active means activation above about 18%; inactive means the rest.

SMILES	MOR-DOR inv ag	MOR-DOR ag-1	HTR5A ag	HTR5A inv ag	MC4R ag barr	MC4R antagonist	MOR-DOR ag-2	HTR5A ag conf
CCOc1ccc(C2=CS/C(=C(\C#N)c3nnc4n3CCCCC4)N2CC)cc1	12	-2	15*	-15	-1	21	2	1
Cc1ccc(C)c(S(=O)(=O)NCc2ccncc2)c1	3	-1	15*	0	-2	6	4	2
O=C(c1ccc(Cn2c(=S)[nH]c3ccccc3c2=O)cc1)N1CCN(c2ccccn2)CC1	-15	3	16*	-43	0	13	0	-3
COc1cc(C(=O)OCC(=O)NCCC2=CCCCC2)cc(OC)c1OC	17	-3	3	-7	-4	-3	nt	nt
Cn1cc(C(=O)NCC2COc3ccccc3O2)c(=O)c2cc(S(=O)(=O)N3CCCCC3)ccc21 (stereo not drawn)	-6	1	49*	-113	0	11	3	10
CC(C)(C)C1CCC(=NNS(=O)(=O)c2ccc(Br)cc2)CC1 (stereo not drawn)	-1	0	21*	-73	0	7	7	4
COc1ccccc1N1CCN(C(=O)c2cccc(C(=O)N3CCN(c4ccccc4OC)CC3)c2)CC1	0	0	15*	-36	2	2	4	-4
CN1CCN(c2ccc(S(=O)(=O)N3CCOCC3)cc2)CC1	13	-2	-1	-4	-1	3	nt	nt
Cc1c(NC(=O)Oc2ccccc2)sc(=S)n1C	27	-6	15*	-34	-2	1	0	43*
CC(=O)N1CCN(C(=O)COC(=O)c2ccc(S(C)(=O)=O)cc2)CC1	21	-4	-1	3	-1	-6	nt	nt
Cc1cc(OC(=O)C(C)(C)C)c([N+](=O)[O-])c(=O)[nH]1	0	0	1	-4	2	12	nt	nt
O=C(COC(=O)c1ccc2c(c1)OCO2)Nc1ccccc1OC(F)F	-9	2	3	-7	3	17	nt	nt
CCN(CC)CCOC(=O)/C=C/c1ccccc1	14	-3	1	-12	0	0	nt	nt
CCc1ccccc1NC(=O)NC1CCCCCCC1	8	-1	1	-5	-2	0	nt	nt
CCOC(=O)N1CCC(N2C(=O)c3ccc(C(=O)O)cc3C2=O)CC1	-1	0	-1	13	0	10	nt	nt
Cc1ccc(S(=O)(=O)NC(=NC2CCCCC2)c2ccc(Cl)cc2)cc1	-11	1	14*	-43	-3	8	2	4
COc1ccccc1NC(=O)CCN1CCN(Cc2ccccc2)CC1	-6	1	21*	-54	-1	7	2	4
Cc1ccc(Cl)cc1NC(=O)c1cc2ccccc2cc1O	-41	8	22*	2	8.4*	26	5	16
Cc1c(CN2CCC(Oc3ccc(C(=O)N4CCCCC4)cc3)CC2)cnn1C	18	-3	-2	3	-1	3	nt	nt
Cc1ccc(C(=O)N/C(=C\c2cccs2)C(=O)NCCc2c[nH]c3ccccc23)cc1C	16	-3	19*	-44	-1	1	2	38*
N#Cc1ccc(-c2ccccc2)nc1SCC(=O)c1cccc(Cl)c1	-2	0	-2	3	1	-4	nt	nt
CC1(C)Cc2c(C#N)c(N3CCN(C(=O)c4ccco4)CC3)nc(-c3ccco3)c2CS1	7	-1	18*	-32	1	0	0	5
CC(C)[C@H](NC(=O)[C@@H]1Cc2c([nH]c3ccccc23)C2c3ccccc3C(=O)N21)C(=O)N1CCC[C@@H]1C(=O)O (stereo partly drawn)	19	-4	1	3	0	2	nt	nt
CN(C(=O)COC(=O)c1nc(Cl)ccc1Cl)c1ccccc1	12	-2	1	11	-2	5	nt	nt
Cn1cnc(C(=O)NC2CCN(C(=O)OC(C)(C)C)CC2)c1C(=O)NC1CCN(C(=O)OC(C)(C)C)CC1	13	-2	0	13	0	10	nt	nt
SMILES	MOR-DOR inv ag	MOR-DOR ag-1	HTR5A ag	HTR5A inv ag	MC4R ag barr	MC4R antagonist	MOR-DOR ag-2	HTR5A ag conf
CNC1=C(N(C(C)=O)c2ccc(Br)cc2)C(=O)c2ccccc2C1=O	-30	6	2	9	-1	-8	nt	nt
Cc1nc(N)nc(N)c1CCCc1ccc(Cl)c(Cl)c1	-8	2	18*	-30	3	1	1	0
COc1ccc(C(=O)NCc2c(C)nn(Cc3ccccc3)c2C)cc1S(=O)(=O)N1CCOCC1	13	-3	17*	-42	1	-2	0	0
CC(C)(C)c1ccc(C(=O)O/N=C(\N)c2ccccn2)cc1	-48	9	57*	-138	4	16	5	4
COc1ccc(OC)c(C2SCCN2S(=O)(=O)c2cccc(C(F)(F)F)c2)c1 (stereo not drawn)	-18	3	17*	-39	2	10	3	-4
CCOC(=O)C1=C(c2ccccc2)Nc2ncnn2C1c1ccc(C(=O)O)cc1 (stereo not drawn)	8	-2	5	13	-1	8	nt	nt
COc1ccc(NC(=S)N2CCCN(Cc3cccc(Cl)c3)C2)cc1	5	-1	48*	7	0	5	167*	-2
Cc1ccc(OCCn2c(CCNC(=O)C(C)C)nc3ccccc32)cc1	13	-2	20*	-55	0	-4	5	11
COC(=O)c1ccc(-c2cc(C(=O)O)c3cc4c(cc3n2)OCCO4)cc1	10	-2	17*	-44	-1	1	1	2
CN(C)S(=O)(=O)c1cccc(CSCc2cccc(S(=O)(=O)N(C)C)c2)c1	3	-1	2	-8	1	1	nt	nt
CCOc1ccc(N2CC(C(=O)NCCc3c[nH]c4ccc(OC)cc34)CC2=O)cc1 (stereo not drawn)	-17	2	20*	-59	-1	4	0	0
COc1ccccc1NC(=O)CN1CCN(c2ccccc2)CC1	11	-2	15*	10	1	6	2	1
O=C(c1ccc(Cn2c(=O)[nH]c3ccccc3c2=O)cc1)N1CCN(c2ccccc2)CC1	-32	6	15*	-4	4	-5	1	8
N#Cc1ccc(OCC(=O)N2CCN(c3ccc(C(F)(F)F)cn3)CC2)cc1	1	0	19*	-6	0	1	-1	-2
CCOc1ccc(CCNC(=O)C(CCC(N)=O)NC(=O)OCc2ccccc2)cc1OCC (stereo not drawn)	-3	1	-2	-12	-1	15	nt	nt
O=C(COC(=O)CNS(=O)(=O)c1cc(C(F)(F)F)ccc1Cl)NC1CC1	14	-3	-3	10	-1	16	nt	nt
CC(C)(C)OC(=O)N1CCC(NC(=O)c2ncn(Cc3ccccc3)c2C(=O)NC2CCN(C(=O)OC(C)(C)C)CC2)CC1	-11	2	15*	-25	0	10	5	10
O=C(CCS(=O)(=O)c1ccccc1)Nc1ccc(Cl)cn1	17	-3	-1	1	-2	-2	nt	nt
O=C(Nc1ccc(Nc2ccccc2)cc1)c1c(F)c(F)c(F)c(F)c1F	-24	5	16*	-7	5	-2	11	4
O=C(CNC(=O)/C(=C\c1ccccc1)NC(=O)c1ccc(Br)cc1)OCc1ccccc1	-5	1	3	-9	0	14	nt	nt
